Measured values collected from several papers.
Compare with care: the assays were run in different laboratories.
BRD9: Bromodomain-containing protein 9 (BRD9, Homo sapiens, UniProt Q9H8M2)
PIP4K2A: Phosphatidylinositol 5-phosphate 4-kinase type-2 alpha (PIP4K2A, Homo sapiens, UniProt P48426)
STK35: Serine/threonine-protein kinase 35 (STK35, Homo sapiens, UniProt Q8TDR2)
ACVR2A: Activin receptor type-2A (ACVR2A, Homo sapiens, UniProt P27037)
Methionyl-tRNA synthetase, putative: Methionyl-tRNA synthetase, putative (Trypanosoma brucei brucei, UniProt Q38C91)
SLC10A2: Ileal sodium/bile acid cotransporter (SLC10A2, Homo sapiens, UniProt Q12908)
SETD7: Histone-lysine N-methyltransferase SETD7 (SETD7, Homo sapiens, UniProt Q8WTS6)

SMILES	target	assay	test system	setting	quantity	result
Cc1cc2c(cc1N1C(=O)c3cccc4c(Cl)ccc(c34)C1=O)n(C)c(=O)n2C	PHIP (Homo sapiens, UniProt Q8WWQ0)	thermal stability, DSF	–	10 µM	ΔTm	-2.4 °C
C[S+]([O-])c1ccc(-c2nc(-c3ccncc3)c(-c3ccc(F)cc3)[nH]2)cc1 (stereo not drawn)	BRD9	thermal stability, DSF	–	10 µM	ΔTm	-0.33 °C
Cc1ccc(NC(=O)c2ccc(C)c(C(F)(F)F)c2)cc1C#Cc1nn(C2CCC(O)CC2)c2ncnc(N)c12 (stereo not drawn)	PIP4K2A	cell-free assay, inhibitor	–	10 µM	remaining signal	100%
Nc1ncnc2occ(-c3ccc(NC(=O)Nc4cc(C(F)(F)F)ccc4F)cc3)c12	STK35	cell-free assay, inhibitor	–	20 µM	remaining signal	1.6%
CN1CCC2(CC1)NC(=O)c1c(c3ccc(Cl)c(Cl)c3n1C)C2C#N (racemic)	ACVR2A	thermal stability, DSF	–	10 µM	ΔTm	0.4 °C
O=C(Cc1cc(Cl)cc(Cl)c1)N1CCCC(c2nc3cc(F)ccc3[nH]2)C1 (stereo not drawn)	Methionyl-tRNA synthetase, putative	thermal stability, DSF	–	100 µM	ΔTm	8 °C
COc1cc(Cl)c(C(=O)N[C@@H](CN[C@H]2CC[C@@H](N)CC2)Cc2ccc(C#N)cc2)cc1-c1ccc(CN[C@H](C)c2ccc(C)cc2)o1	STK35	enzyme activity, inhibitor	–	1 µM	remaining activity	98%
Cc1cnc(NC2CCOCC2)nc1-n1cnc(C(=O)NC(CN)c2cc(F)cc(Cl)c2)c1 (stereo not drawn)	PIP4K2A	enzyme activity, inhibitor, radiometric	–	1 µM	remaining activity	102%
COc1cc2ncnc(Nc3ccc(F)c(Cl)c3)c2cc1OCCCN1CCOCC1	SLC10A2	transporter uptake, inhibitor, radiometric	–	1 mM	inhibition	< 10%
O=c1c(-c2cc(O)c(O)c(O)c2)coc2cc(O)c(O)c(O)c12	SETD7	cell-free assay	–	10 µM	inhibition	34%
N#Cc1ccc(/C=C/CN(CC[C@H](N)C(=O)O)C[C@H]2O[C@@H](n3cnc4c(N)ncnc43)[C@H](O)[C@@H]2O)cc1	Histone-lysine N-methyltransferase SETD2 (SETD2, Homo sapiens, UniProt Q9BYW2)	enzyme activity, inhibitor	–	1 µM	activity vs control	108%
O=C(Cc1cc(Cl)cc(Cl)c1)N1CCCC(c2nc3cc(Cl)c(F)cc3[nH]2)C1 (stereo not drawn)	Methionyl-tRNA synthetase, putative	thermal stability, DSF	–	100 µM	ΔTm	7 °C
Cc1cnc(Nc2ccc(OCCN3CCCC3)cc2)nc1Nc1cccc(S(=O)(=O)NC(C)(C)C)c1	BRD9	thermal stability, DSF	–	10 µM	ΔTm	0.58 °C
Nc1nc(NC2CC2)c2ncn([C@H]3C=C[C@@H](CO)C3)c2n1	SLC10A2	transporter uptake, inhibitor, radiometric	–	1 mM	inhibition	13.1%
COC(=O)c1ccc(N2CCN(C)CC2)c(NC(=O)c2cccc(OC)c2)c1	WD repeat-containing protein 5 (WDR5, Homo sapiens, UniProt P61964)	thermal stability, DSF	–	100 µM	ΔTm	8.4 °C
Cc1ccc(C(=O)Nc2ccc(CN3CCN(C)CC3)c(C(F)(F)F)c2)cc1C#Cc1cnc2cccnn12	Cyclin-dependent kinase-like 3 (CDKL3, Homo sapiens, UniProt Q8IVW4)	enzyme activity	–	23.5 nM	remaining activity	26%
O=C(O)C1=CC(=C(c2ccc(O)c(C(=O)O)c2)c2ccc(O)c(C(=O)O)c2)C=CC1=O	SETD7	cell-free assay	–	10 µM	inhibition	100%
C[C@@H]1C[C@H]2[C@@H]3CCC4=CC(=O)C=C[C@]4(C)[C@@]3(F)[C@@H](O)C[C@]2(C)[C@@]1(O)C(=O)CO	SLC10A2	transporter uptake, inhibitor, radiometric	–	1 mM	inhibition	< 10%
CC(=O)N[C@H]1CSSC[C@@H](C(=O)N[C@@H](Cc2c[nH]c3ccccc23)C(N)=O)NC(=O)[C@@H](Cc2ccccc2)NC(=O)[C@H](CCCNC(=N)N)NC1=O	Melanocortin receptor 5 (MC5R, Homo sapiens, UniProt P33032)	cAMP, agonist	HEK293	3 min	Emax	0%
Oc1ccc(-c2nc(-c3ccncc3)c(-c3ccc(F)cc3)[nH]2)cc1	PHIP, BD2 (Homo sapiens, UniProt Q8WWQ0)	thermal stability, DSF	–	10 µM	ΔTm	0.27 °C
Cn1c2c(c3ccc(Cl)c(Cl)c31)C(C#N)C1(CCNCC1)NC2=O (racemic)	ACVR2A	thermal stability, DSF	–	10 µM	ΔTm	0 °C
